Screening data deposited in PubChem by several laboratories.
Shown is part of a subset that was picked to be rich in hits.
TLR4 MyD88 comp = blocks binding of human TLR4 to MyD88; HeLa CL3-4 TLR4/MyD88 BLA complementation, FRET ratio; AID 861; inhibition, % at 8.4 µM; O00206+Q99836; 0.18% of 200,000 active; in the data active = inhibition above about 25%;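 also: 0% = vehicle and 100% = reference inhibitor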
NOD2-RIPK2 inh = inhibitors of human NOD2-RIPK2 interaction | O43353 | 0.38% of 360,000 active | inhibition, % at 4.98 µM | CHO BLA complementation NOD2-RIPK2, CCF4 ratio; in the data active = inhibition above about 21%;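 also: 0% = vehicle only and 100% = reference blocker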
UPR CHOP act = apoptotic UPR (CHOP) activation | CHO-CHOP luciferase reporter, luminescence; percent of tunicamycin response over DMSO baseline | activation, % at 10 µM | 0.34% of 330,000 active;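 active = at 10 µM dose, activation of 40% or more, normalized to positive control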;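 also: 100% = tunicamycin at 10 µg/mL and 0% = DMSO alone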
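System: CHO-CHOP luciferase reporter cell line; amount: 500 cells/well; buffer or medium: F12 medium containing 10% fetal bovine serum; incubation: 6 h compound exposure at 37 °C after overnight seeding; measured by: luciferase luminescence after 10 min with Steady-Glo reagent; evaluation: % reporter activation, DMSO baseline versus tunicamycin full activation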
CHOP inh = CHOP inhibition in unfolded protein response; AID 2732; inhibition, % at 10 µM; CHO-K1 CHOP-promoter luciferase, tunicamycin-induced, 15-18 h; 3.8% of 220,000 active;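 active = compounds that reduced the stress-induced luciferase reporter signal by more than about 70% of percent inhibition, limit read from the data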;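 also: 0% = tunicamycin plus vehicle and 100% = wells without tunicamycin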
UPR XBP1 act = activators of adaptive arm of unfolded protein response (XBP1); 0.33% of 330,000 active; activation, % at 20 µM; CHO-XBP1 luciferase reporter, IRE1-XBP1 UPR activation, luminescence; percent of tunicamycin response, DMSO as zero; AID 463104;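 active = versus positive control, 20 µM dose yields 30% or more activation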;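 also: 100% = tunicamycin at 10 µg/mL and 0% = DMSO only wells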
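Material: CHO-XBP1 cells stably carrying IRE1-XBP1-driven luciferase reporter / Amount: 1000 cells per well / Compound: 20 µM, 1% DMSO / Times: 6 h treatment, 37 °C / Detection: luciferase luminescence / Measure: % activation of reporter signal versus tunicamycin and DMSO controls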
TLR9-MyD88 inh = TLR9-MyD88 interaction inhibition; inhibition, % at 4.98 µM; AID 504734; Q9NR96+Q99836; CHO BLA complementation TLR9-MyD88, CCF4 FRET ratio; 0.21% of 340,000 active;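 active = inhibition above the mean over all tested compounds plus 3 SD, cut at about 21% in these data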;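 also: 0% = DMSO only wells and 100% = clavulanate BLA inhibitor control wells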
* = called active by the depositor; . = no result shown.

SMILES | TLR4 MyD88 comp | NOD2-RIPK2 inh | UPR CHOP act | CHOP inh | UPR XBP1 act | TLR9-MyD88 inh
COC(=O)C(C)Sc1nc2c(c(=O)[nH]c(=O)n2C)n1CCC(C)C (stereo not drawn) | 9.1 | -8.8 | -1.3 | -12.8 | 1.0 | -3.9
CN1CCN(/C=N/c2c(C#N)cnn2C)CC1 | -4.5 | 4.9 | -2.0 | -31.3 | -1.0 | 0.6
C/C(=N\NC(=O)COc1ccc(C)cc1C(C)C)c1ccc(-n2ccnc2)cc1 | -9.0 | -3.1 | 8.9 | 93.0* | 3.3 | -6.1
Cc1ccc2cc(CN(Cc3ccc(F)cc3)Cc3nnnn3C3CCCC3)c(=O)[nH]c2c1 | 0.1 | -15.4 | -1.0 | 83.8* | -2.9 | 7.1
COC(=O)c1nn(-c2ccc(Cl)cc2)c(=O)cc1Sc1ccccn1 | 2.2 | -6.8 | -0.1 | -19.5 | 0.6 | -5.0
CCOc1ccc(/C=N/NC(=O)COc2ccccc2-c2ccccc2)cc1 | -9.3 | 4.7 | -1.0 | 78.3* | -3.6 | 6.5
CCOC(=O)C1CCN(c2nc(C)nc3c2oc2ccccc23)CC1 | . | -3.0 | -0.9 | 74.7* | -1.1 | -1.1
CCN(CC)C(=O)C1=C(C)N(CCCN2CCCC2=O)C(=O)C(CC(=O)NC2CCCCC2)C1 (stereo not drawn) | . | -5.1 | . | . | . | 3.2
CC(=O)C1=C(O)C(=O)N(c2ccccn2)C1c1ccc(C)cc1 (stereo not drawn) | . | -3.2 | 0.1 | . | -2.2 | -64.8
Cc1cccc(C(O)c2ncc(-c3ccccc3F)[nH]2)c1C (stereo not drawn) | . | -4.3 | . | . | . | .
Cc1cccc(C(C)C)c1NC(=O)COC(=O)c1cccc(S(=O)(=O)N2CCc3ccccc3C2)c1 | 0.5 | 1.4 | -0.2 | 85.3* | -1.1 | -1.4
O=Cc1cc(N=Nc2ccccc2Cl)ccc1O | -2.9 | -1.6 | 3.9 | 58.4 | 3.1 | -9.1
O=C(c1cc(-c2cccc(O)c2)on1)N1CCN(C(c2ccccc2)c2ccccc2)CC1 | 0.9 | -10.2 | 9.4 | 78.0* | 1.8 | 2.2
CCOC(=O)c1sc2nc(NC(=O)C(C)(C)C)sc2c1C | -5.4 | -3.5 | 12.1 | 76.8* | 7.8 | 6.7
CC(C)OP(=O)(OC(C)C)C(Nc1ccccc1)c1ccc2c(c1)OCO2 (stereo not drawn) | 3.7 | -6.9 | 1.3 | -6.5 | -2.4 | -12.1
CC(=O)c1c(C)[nH]c(C(=O)OCC(=O)Nc2sc3c(c2C#N)CCC(C)C3)c1C (stereo not drawn) | . | . | 1.5 | 94.3* | -1.1 | -3.1
CCOC(=O)C1CCCN(Cc2c(Cl)cccc2Cl)C1 (stereo not drawn) | 3.9 | -4.5 | -1.3 | 70.6* | -1.1 | -4.6
COc1ccc(C(=O)/C=C/C(=O)N(CC(=O)NC2CCCCC2)Cc2ccccc2OC)c(O)c1 | 1.8 | 0.4 | . | 107.3* | . | 8.1
CC(C)=CCC/C(C)=C/C=N/NC(=O)c1cccc([N+](=O)[O-])c1 | 3.2 | 1.0 | -0.5 | 89.3* | -3.8 | -3.0
CCOC(=O)[C@]12CCC=C1N(Cc1ccco1)C(=O)[C@H](CC(=O)NCCCCc1ccccc1)C2 | . | 6.1 | . | . | . | .
Cc1cc(C)c2c(=O)n(CC(=O)N3CCC(Cc4ccccc4)CC3)sc2n1 | 7.3 | . | 40.7* | 106.7* | -3.4 | .
COc1ccc(NC(=O)c2cc(-c3cc(C)ccc3O)n[nH]2)cc1Cl | -14.2 | 1.9 | 0.1 | 77.6* | 4.8 | -3.0
CCOC(=O)c1sc(Nc2nc3c(OC)cccc3s2)nc1C | -20.0 | -35.2 | 4.1 | 72.6* | 4.2 | -38.0
O=C(CS(=O)(=O)Nc1ccc(F)cc1Cl)Nc1ccc(F)cc1Cl | . | 2.2 | -0.6 | . | -5.0 | 4.3
CCn1c2c(c(=N)c3ccccc31)CCC2 | . | 14.2 | -0.6 | -4.0 | -0.5 | -2.9
SMILES | TLR4 MyD88 comp | NOD2-RIPK2 inh | UPR CHOP act | CHOP inh | UPR XBP1 act | TLR9-MyD88 inh
c1ccc(-c2ccc(-c3nc(-c4ccccn4)no3)cc2)cc1 | -1.0 | -2.1 | -9.3 | 105.2* | -9.4 | 4.8
CC(C)=CC(=O)NCCc1ccccc1 | 11.2 | -13.5 | 1.5 | 84.6* | 0.7 | -0.3
COc1ccc(NC(=O)Cc2c(SC)c3ccccc3n2Cc2ccccc2)cc1 | -38.0 | -5.5 | -0.9 | 74.1* | -1.1 | -5.5
CCOCCOc1nc(C)cc(C)c1S(=O)(=O)c1ccccc1C | -20.1 | 10.3 | 1.1 | 14.9 | 3.1 | 3.6
Cc1ccc(S(=O)(=O)Nc2ccc(-c3nnc(SCc4ccccc4Cl)o3)cc2)cc1 | -9.9 | -2.0 | 0.8 | 20.3 | -4.6 | 15.9
CCCCNC(=O)C1CCC(CNc2nc(=S)[nH]c3ccccc23)CC1 (stereo not drawn) | 0.6 | -3.4 | 3.4 | 22.8 | 0.4 | -0.3
COc1ccc(NC(=O)NCCCN2CCN(c3ccccc3F)CC2)cc1 | . | -12.7 | -0.6 | 0.5 | -0.6 | -13.9
CC(=O)Nc1nc(-c2ccccc2)nc(-c2ccccc2OC(C)=O)n1 | -9.4 | 4.1 | -0.2 | 90.4* | -0.2 | -0.1
CCOc1ccc2nc(SCC(=O)NNC(=O)c3ccco3)c(C)cc2c1 | . | 1.5 | 0.9 | . | -3.5 | -15.2
O=C1COc2ccc(N3C(=O)C=CC3=O)cc2N1 | 0.9 | . | -0.5 | 95.2* | -5.3 | .
Cc1ccc(C2CC(C(F)F)n3ncc(C(=O)Nc4cnn(Cc5ccccc5C)c4)c3N2)cc1 (stereo not drawn) | 3.5 | -0.1 | 2.5 | 72.6* | -8.7 | -2.0
COCCNC(=O)c1ccccc1NC(=O)CCSc1ccccc1 | -1.4 | -3.6 | -3.4 | 3.9 | -1.8 | 1.1
Cc1ccc(C)c(N2CCN(C(=O)c3ccc(NS(=O)(=O)c4c(C)noc4C)cc3)CC2)c1 | -13.0 | -4.6 | -1.1 | 71.8* | -2.8 | -2.0
COc1ccc(CP(=O)(c2ccccc2)c2ccccc2)cc1 | . | -0.3 | 1.2 | . | -2.3 | 2.3
COc1ccc(NS(=O)(=O)c2cccc(NC(=O)c3cnccn3)c2)cc1Br | 5.0 | 9.6 | -0.4 | 6.5 | -0.9 | .
Oc1ccc(Cl)cc1C1=NNC(c2cc(Br)cc3c2OCOC3)C1 (stereo not drawn) | 11.6 | -6.5 | 0.4 | 78.6* | 3.2 | -5.5
S=C(Nc1ccc(Nc2ccccc2)cc1)NC1CCCCCC1 | 5.3 | -2.2 | 2.8 | 80.2* | -0.3 | 7.7
O=C(/C(=C/c1ccccc1)c1ccccc1)N1CCCCC1 | -6.4 | -11.7 | -1.9 | 86.9* | -1.2 | 1.1
S=c1[nH]nc(-c2ccncc2)n1/N=C/C(Cl)=C\c1ccccc1 | 0.7 | 5.5 | 2.4 | 76.0* | 3.5 | -7.0
COc1ccc(Oc2nc3ccccc3nc2C(F)(F)F)cc1 | 5.7 | -14.6 | 0.5 | 70.4* | -1.1 | -5.9
C[C@@H]1CN([C@H](C)CO)C(=O)CCCn2cc(nn2)CO[C@H]1CN(C)S(=O)(=O)c1ccc(C#N)cc1 | . | 5.4 | . | . | . | -7.7
O=C(CSc1nc2c(oc3ccccc32)c(=O)n1CC1CCCO1)NCc1ccccc1 (stereo not drawn) | . | 2.5 | 2.3 | . | 2.1 | 0.3
Cc1ccc(N=C2SCCCN2C(=O)c2ccco2)cc1Cl | 19.8 | -6.9 | 1.1 | 80.1* | -1.0 | 1.2
